# Laboratory results taken from ChEMBL document CHEMBL5661986, “Discovery of the SMYD3 Inhibitor BAY-6035 Using Thermal Shift Assay (TSA)-Based High-Throughput Screening” (SLAS Discov, 2021).
# Activity calls are given as the source filed them. The calls are words filed in the database; no cut-off is given here.
# Experiments:
# [1] = target: T1, Histone-lysine N-methyltransferase SMYD3 (Homo sapiens) (UniProt Q9H7B4); assay: Binding affinity to recombinant human SMYD3 expressed in Escherichia coli assessed as change in enthalpy at 0.3 mM by isothermal titration calorimetry
# T1 sequence (whole entry): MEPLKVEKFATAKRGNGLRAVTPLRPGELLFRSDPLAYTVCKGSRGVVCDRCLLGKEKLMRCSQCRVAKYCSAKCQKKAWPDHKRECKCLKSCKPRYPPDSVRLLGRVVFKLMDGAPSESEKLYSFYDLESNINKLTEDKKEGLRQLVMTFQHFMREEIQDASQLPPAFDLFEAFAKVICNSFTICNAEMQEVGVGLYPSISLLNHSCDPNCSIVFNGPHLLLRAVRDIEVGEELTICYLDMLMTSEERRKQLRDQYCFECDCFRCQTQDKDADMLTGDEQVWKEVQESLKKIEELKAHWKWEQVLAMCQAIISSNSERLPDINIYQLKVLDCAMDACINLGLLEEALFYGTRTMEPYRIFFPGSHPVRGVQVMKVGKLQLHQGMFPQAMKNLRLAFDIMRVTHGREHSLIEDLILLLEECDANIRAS
# Summary of the method: (§1)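 Syringe held compound at 0.3 mM in 20 mM HEPES pH 7.4, 150 mM NaCl, 0.005% Tween 20, 2.5% DMSO; eight 4 µL injections at 180 s intervals into SMYD3.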
# [2] = target: Protein arginine N-methyltransferase 6 (Homo sapiens) (UniProt Q96LA8); assay: Inhibition of PRMT6 (unknown origin)
# [3] = target: Cyclin-dependent kinase 2/cyclin E1 (Homo sapiens, UniProt P24941); assay: Inhibition of CDK2/CyclinE (unknown origin) in presence of ATP; assay type: protein-complex assay
# [4] = target: Dual specificity tyrosine-phosphorylation-regulated kinase 1A (Homo sapiens, UniProt Q13627); assay: Inhibition of human DYRK1a
# [5] = Antiproliferative activity against human NCI-H2110 cells assessed as inhibition of cell viability measured for 3 to 5 days by alamar blue staining based assay; assay type: functional
# [6] = target: Histone-lysine N-methyltransferase SETD2 (Homo sapiens) (UniProt Q9BYW2); assay: Inhibition of SETD2 (unknown origin)
# [7] = target: Glycogen synthase kinase-3 beta (Homo sapiens, UniProt P49841); assay: Inhibition of GSK-3-beta (unknown origin) by HTRF assay
# Glycogen synthase kinase-3 beta, sequence (P49841 whole entry): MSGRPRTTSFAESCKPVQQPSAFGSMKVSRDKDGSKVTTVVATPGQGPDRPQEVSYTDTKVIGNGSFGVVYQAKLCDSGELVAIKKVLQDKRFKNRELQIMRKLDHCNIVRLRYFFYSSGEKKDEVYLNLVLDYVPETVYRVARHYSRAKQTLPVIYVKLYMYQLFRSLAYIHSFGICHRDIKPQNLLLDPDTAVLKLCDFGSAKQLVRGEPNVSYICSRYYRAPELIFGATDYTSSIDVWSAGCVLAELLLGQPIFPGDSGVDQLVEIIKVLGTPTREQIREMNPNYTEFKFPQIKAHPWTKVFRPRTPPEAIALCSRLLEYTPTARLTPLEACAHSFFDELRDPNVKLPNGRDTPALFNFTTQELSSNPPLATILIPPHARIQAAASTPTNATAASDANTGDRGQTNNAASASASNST
# [8] = target: Dual specificity mitogen-activated protein kinase kinase 5 (Homo sapiens, UniProt Q13163); assay: Inhibition of MEK5 (unknown origin) by competition binding assay
# Dual specificity mitogen-activated protein kinase kinase 5, sequence (Q13163 whole entry): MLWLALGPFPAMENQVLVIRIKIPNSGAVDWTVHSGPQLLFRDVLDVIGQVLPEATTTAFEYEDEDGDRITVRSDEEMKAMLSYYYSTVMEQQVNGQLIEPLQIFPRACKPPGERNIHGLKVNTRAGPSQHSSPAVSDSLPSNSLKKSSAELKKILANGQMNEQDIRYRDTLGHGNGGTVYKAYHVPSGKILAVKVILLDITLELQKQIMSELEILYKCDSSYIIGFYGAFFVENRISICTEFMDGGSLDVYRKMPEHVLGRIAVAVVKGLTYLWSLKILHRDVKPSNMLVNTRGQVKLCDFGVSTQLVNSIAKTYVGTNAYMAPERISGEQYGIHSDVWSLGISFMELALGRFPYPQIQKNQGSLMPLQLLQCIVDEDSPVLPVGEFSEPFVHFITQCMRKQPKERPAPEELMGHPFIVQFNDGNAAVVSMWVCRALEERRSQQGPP
# HT-29 = assay: Antiproliferative activity against human HT-29 cells assessed as inhibition of cell viability measured for 3 to 5 days by alamar blue staining based assay; assay type: functional
# [9] = target: MAP kinase-interacting serine/threonine-protein kinase 1 (Homo sapiens, UniProt Q9BUB5); assay: Inhibition of MKNK1 (unknown origin) in presence of ATP
# [10] = target: Protein arginine N-methyltransferase 7 (Homo sapiens) (UniProt Q9NVM4); assay: Inhibition of PRMT7 (unknown origin)
# [11] = target: T1, Histone-lysine N-methyltransferase SMYD3 (Homo sapiens); assay: Binding affinity to recombinant human SMYD3 expressed in Escherichia coli assessed as change in entropy at 0.3 mM by isothermal titration calorimetry; summary of the method: as §1
# [12] = target: Cyclin-dependent kinase 13 (Homo sapiens, UniProt Q14004); assay: Inhibition of CDK13 (unknown origin) by using c-myc peptide as substrate in presence of ATP
# Cyclin-dependent kinase 13, sequence (Q14004 whole entry): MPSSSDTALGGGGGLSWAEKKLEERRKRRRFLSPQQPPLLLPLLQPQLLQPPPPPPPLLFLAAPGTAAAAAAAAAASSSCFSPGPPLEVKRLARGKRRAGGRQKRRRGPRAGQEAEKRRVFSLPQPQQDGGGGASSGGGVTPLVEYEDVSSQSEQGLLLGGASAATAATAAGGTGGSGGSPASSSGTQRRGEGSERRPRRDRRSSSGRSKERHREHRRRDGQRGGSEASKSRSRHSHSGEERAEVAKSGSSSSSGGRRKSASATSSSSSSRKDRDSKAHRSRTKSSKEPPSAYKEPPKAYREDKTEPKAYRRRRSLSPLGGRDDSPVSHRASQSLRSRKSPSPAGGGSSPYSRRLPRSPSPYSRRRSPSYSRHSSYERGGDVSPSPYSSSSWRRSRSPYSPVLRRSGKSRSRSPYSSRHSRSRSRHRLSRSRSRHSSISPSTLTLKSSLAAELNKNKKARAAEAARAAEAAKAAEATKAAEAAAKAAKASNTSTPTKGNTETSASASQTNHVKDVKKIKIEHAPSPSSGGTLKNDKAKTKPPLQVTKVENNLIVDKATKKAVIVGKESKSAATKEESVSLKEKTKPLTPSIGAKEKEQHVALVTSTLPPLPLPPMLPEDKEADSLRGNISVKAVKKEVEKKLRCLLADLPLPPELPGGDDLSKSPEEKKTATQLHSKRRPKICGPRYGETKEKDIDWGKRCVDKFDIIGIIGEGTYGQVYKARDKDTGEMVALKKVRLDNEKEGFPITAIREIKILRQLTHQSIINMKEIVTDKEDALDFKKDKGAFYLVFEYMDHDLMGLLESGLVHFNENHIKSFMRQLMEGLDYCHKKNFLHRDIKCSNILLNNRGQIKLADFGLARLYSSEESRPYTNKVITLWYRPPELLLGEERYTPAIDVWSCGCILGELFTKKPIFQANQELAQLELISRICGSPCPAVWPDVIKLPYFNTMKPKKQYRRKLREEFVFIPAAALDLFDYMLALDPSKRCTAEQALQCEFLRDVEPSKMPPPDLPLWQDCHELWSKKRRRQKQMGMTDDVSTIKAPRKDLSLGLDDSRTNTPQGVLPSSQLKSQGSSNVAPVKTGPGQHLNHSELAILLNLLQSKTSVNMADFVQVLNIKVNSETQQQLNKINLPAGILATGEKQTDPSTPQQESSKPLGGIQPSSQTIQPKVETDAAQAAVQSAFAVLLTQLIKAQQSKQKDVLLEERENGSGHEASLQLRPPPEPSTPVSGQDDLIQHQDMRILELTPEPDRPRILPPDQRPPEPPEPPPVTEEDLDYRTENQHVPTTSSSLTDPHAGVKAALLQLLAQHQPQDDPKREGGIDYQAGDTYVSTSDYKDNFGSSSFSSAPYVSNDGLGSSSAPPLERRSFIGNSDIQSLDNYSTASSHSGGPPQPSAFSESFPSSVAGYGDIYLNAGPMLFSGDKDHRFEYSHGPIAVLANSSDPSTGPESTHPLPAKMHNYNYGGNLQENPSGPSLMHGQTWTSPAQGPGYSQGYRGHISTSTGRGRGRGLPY
# [13] = target: Histone-lysine N-methyltransferase KMT5B (Homo sapiens) (UniProt Q4FZB7); assay: Inhibition of SUV420H1 (unknown origin)
# [14] = target: DNMT3B-DNMT3L complex (Homo sapiens) (UniProt Q9UBC3+Q9UJW3); assay: Inhibition of DNMT3B/DNMT3L (unknown origin); assay type: protein-complex assay
# [15] = target: Mitogen-activated protein kinase 14 (Homo sapiens, UniProt Q16539); assay: Inhibition of p38alpha (unknown origin) by competition binding assay
# [16] = target: MAP kinase-interacting serine/threonine-protein kinase 2 (Homo sapiens, UniProt Q9HBH9); assay: Inhibition of MKNK2 (unknown origin) in presence of ATP
# [17] = target: Diacylglycerol kinase alpha (Mus musculus, UniProt O88673); assay: Inhibition of mouse DGK alpha by ADP-Glo assay
# [18] = target: T1, Histone-lysine N-methyltransferase SMYD3 (Homo sapiens); assay: Binding affinity to biotinylated SMYD3 (unknown origin) assessed as association rate constant (Kon) using S-adenosyl-l-methionine as substrate by surface plasmon resonance analysis
# Summary of the method: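 Biotinylated SMYD3 (aa 1–428) captured (~4700 RU) on streptavidin chip, empty reference flow cell; 25 °C; running buffer 20 mM HEPES pH 7.4, 150 mM NaCl, 3 mM EDTA, 0.05% Tween-20, 2% DMSO, plus 50 µM SAM. Single-cycle kinetics, five concentrations 25–2000 nM, 60 s contact, 300 s dissociation, 30 µL/min; triplicate.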
# [19] = target: Phosphatidylinositol 5-phosphate 4-kinase type-2 alpha (Homo sapiens, UniProt P48426); assay: Inhibition of human PIP4K2A
# HaCaT = assay: Antiproliferative activity against human HaCaT cells assessed as inhibition of cell viability measured for 3 to 5 days by alamar blue staining based assay; assay type: functional
# [20] = target: Vascular endothelial growth factor receptor 3 (Homo sapiens, UniProt P35916); assay: Inhibition of FLT4 (unknown origin)
# [21] = target: Histone-lysine N-methyltransferase SMYD3 (Homo sapiens, UniProt Q9H7B4); assay: (§2) Inhibition of SMYD3 catalytic inactive mutant co-expressed with HA-tagged MAP3K2 transfected in human HeLa cells assessed as reduction of MAP3K2-K260me3 level incubated for 20 hrs by Western blotting analysis; assay type: cell-based
# Summary of the method: (§3)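 After 4 h, compound or DMSO for 20 h. Lysates immunoblotted for MAP3K2-K260me3 (in-house antibody), HA, SMYD3 and MAP3K2 with infrared secondaries. K260me3 signal normalized to HA; three technical replicates, mean ± SEM, nonlinear fit.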
# [22] = tested on: Histone-lysine N-methyltransferase SMYD3 (Homo sapiens), Q9H7B4 [UNDEFINED MUTATION]; assay: as §2; assay type: cell-based; summary of the method: as §3
# [23] = target: Histone-arginine methyltransferase CARM1 (Homo sapiens) (UniProt Q86X55); assay: Inhibition of PRMT4 (unknown origin)
# Histone-arginine methyltransferase CARM1 (Homo sapiens), sequence (Q86X55 whole entry): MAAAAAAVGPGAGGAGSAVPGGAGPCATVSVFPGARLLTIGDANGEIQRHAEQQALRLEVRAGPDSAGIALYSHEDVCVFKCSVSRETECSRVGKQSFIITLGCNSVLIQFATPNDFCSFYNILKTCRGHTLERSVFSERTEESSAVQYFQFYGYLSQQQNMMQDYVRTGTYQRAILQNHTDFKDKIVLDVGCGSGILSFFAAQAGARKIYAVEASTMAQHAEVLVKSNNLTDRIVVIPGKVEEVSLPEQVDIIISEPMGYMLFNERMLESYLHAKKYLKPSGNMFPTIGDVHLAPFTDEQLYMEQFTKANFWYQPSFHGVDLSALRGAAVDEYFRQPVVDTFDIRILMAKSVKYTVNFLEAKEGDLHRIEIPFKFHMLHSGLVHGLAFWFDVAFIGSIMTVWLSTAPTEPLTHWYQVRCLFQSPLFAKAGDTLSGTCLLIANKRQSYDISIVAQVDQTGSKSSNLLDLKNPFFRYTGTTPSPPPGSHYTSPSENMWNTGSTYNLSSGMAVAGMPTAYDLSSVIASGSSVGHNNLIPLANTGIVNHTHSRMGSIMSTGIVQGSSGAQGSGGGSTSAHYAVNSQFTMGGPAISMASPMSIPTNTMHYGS
# [24] = target: High affinity nerve growth factor receptor (Homo sapiens, UniProt P04629); assay: Inhibition of human TRK-A
# [25] = target: Serine/threonine-protein kinase 4 (Homo sapiens, UniProt Q13043); assay: Inhibition of MST1 (unknown origin)
# [26] = target: Casein kinase I isoform gamma-3 (Homo sapiens, UniProt Q9Y6M4); assay: Inhibition of CSNK1G3 (unknown origin)
# Casein kinase I isoform gamma-3, sequence (Q9Y6M4 whole entry, canonical isoform): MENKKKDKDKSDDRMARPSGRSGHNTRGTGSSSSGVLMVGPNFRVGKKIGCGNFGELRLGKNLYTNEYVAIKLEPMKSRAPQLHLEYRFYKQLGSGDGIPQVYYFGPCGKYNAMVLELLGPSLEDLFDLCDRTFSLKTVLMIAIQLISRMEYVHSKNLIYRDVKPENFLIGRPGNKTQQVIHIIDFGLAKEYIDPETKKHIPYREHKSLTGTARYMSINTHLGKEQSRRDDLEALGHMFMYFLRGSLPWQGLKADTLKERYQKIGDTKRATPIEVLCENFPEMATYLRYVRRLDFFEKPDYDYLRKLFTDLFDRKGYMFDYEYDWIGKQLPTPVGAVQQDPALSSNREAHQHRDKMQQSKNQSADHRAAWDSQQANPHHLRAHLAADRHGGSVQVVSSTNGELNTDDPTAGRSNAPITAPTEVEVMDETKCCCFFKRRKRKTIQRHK
# [27] = target: Cyclin-dependent kinase 12 (Homo sapiens, UniProt Q9NYV4); assay: Inhibition of CDK12 (unknown origin) by using c-myc peptide as substrate in presence of ATP
# Cyclin-dependent kinase 12, sequence (Q9NYV4 whole entry): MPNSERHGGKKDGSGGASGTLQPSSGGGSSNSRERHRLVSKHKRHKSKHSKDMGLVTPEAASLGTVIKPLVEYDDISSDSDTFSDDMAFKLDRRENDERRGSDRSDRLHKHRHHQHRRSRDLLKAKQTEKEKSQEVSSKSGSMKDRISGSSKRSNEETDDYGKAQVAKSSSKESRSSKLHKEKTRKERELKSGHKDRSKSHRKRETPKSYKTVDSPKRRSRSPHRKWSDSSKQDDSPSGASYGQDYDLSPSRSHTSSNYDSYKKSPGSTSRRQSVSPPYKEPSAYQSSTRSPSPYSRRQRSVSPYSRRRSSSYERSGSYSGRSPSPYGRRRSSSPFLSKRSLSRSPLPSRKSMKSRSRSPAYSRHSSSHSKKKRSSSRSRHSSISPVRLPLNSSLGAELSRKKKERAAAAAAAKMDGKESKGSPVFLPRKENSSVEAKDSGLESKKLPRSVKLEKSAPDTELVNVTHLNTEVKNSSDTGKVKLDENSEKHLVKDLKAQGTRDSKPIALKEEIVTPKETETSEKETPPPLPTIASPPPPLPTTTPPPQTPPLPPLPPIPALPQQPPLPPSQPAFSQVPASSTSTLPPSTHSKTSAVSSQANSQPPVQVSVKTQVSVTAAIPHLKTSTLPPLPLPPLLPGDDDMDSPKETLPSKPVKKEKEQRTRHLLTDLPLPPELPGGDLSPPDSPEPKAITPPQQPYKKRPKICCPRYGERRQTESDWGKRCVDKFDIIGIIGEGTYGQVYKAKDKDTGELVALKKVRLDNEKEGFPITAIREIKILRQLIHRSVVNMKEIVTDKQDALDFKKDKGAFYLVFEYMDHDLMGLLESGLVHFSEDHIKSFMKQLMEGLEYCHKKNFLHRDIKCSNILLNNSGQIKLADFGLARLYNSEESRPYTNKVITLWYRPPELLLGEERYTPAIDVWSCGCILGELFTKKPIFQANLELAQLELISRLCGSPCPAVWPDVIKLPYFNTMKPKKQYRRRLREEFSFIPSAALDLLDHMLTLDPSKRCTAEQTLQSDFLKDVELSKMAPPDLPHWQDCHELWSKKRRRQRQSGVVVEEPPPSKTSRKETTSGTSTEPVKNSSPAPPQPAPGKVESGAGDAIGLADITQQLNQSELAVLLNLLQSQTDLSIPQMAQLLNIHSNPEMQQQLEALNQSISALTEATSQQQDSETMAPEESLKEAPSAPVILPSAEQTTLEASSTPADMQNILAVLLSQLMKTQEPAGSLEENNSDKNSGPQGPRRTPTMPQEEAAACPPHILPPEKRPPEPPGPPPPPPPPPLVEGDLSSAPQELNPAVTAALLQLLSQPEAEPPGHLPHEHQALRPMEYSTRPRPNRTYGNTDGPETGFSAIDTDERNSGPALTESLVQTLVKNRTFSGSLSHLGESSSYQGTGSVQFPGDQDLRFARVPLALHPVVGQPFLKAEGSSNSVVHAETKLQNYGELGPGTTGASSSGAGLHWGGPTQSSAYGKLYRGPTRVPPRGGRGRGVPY
# PaTu 8988t = assay: Antiproliferative activity against human PaTu 8988t cells assessed as inhibition of cell viability measured for 3 to 5 days by alamar blue staining based assay; assay type: functional
# [28] = target: Mitotic checkpoint serine/threonine-protein kinase BUB1 (Homo sapiens, UniProt O43683); assay: Inhibition of Bub1 (unknown origin) in presence of ATP
smiles,measurement,setting,value
C[C@H]1CC(=O)Nc2cc(C(=O)NCCC3CC3)ccc2N1C(=O)N1CC2CC2C1 (some centres not stated),deltaH,[1],-4.2 kcal/mol
same,inhibition,[2],inactive
same,IC50,[3],> 20 µM
same,IC50,[4],> 20 µM
same,IC50,[5],> 10 µM
same,inhibition,[6],inactive
same,IC50,[7],> 20 µM
same,IC50,[8],> 20 µM
same,IC50,HT-29,> 10 µM
same,IC50,[9],> 20 µM
same,inhibition,[10],inactive
same,-TdeltaS,[11],-5 kcal/mol
same,deltaS,[11],17 cal/mol.K
same,IC50,[12],> 20 µM
same,inhibition,[13],inactive
same,inhibition,[14],inactive
same,IC50,[15],> 20 µM
same,IC50,[16],> 20 µM
same,IC50,[17],> 20 µM
same,Ka,[18],3.1 10^5/M/s
same,IC50,[19],> 20 µM
same,IC50,HaCaT,> 10 µM
same,IC50,[20],> 20 µM
same,IC50,[21],0.183 µM
same,inhibition,[22],Dose-Dependent Effect
same,inhibition,[23],inactive
same,IC50,[24],> 20 µM
same,IC50,[25],> 20 µM
same,IC50,[26],> 20 µM
same,IC50,[27],> 20 µM
same,IC50,PaTu 8988t,> 10 µM
same,IC50,[28],> 20 µM
